Measurements reported in ChEMBL document CHEMBL1649415, “Synthesis, physicochemical characterization, and biological activities of new carnosine derivatives stable in human serum as potential neuroprotective agents” (J Med Chem, 2011).
The source made the active and inactive calls. No cut-off for these calls is given here.

Legend:
[1] = Antioxidant activity assessed as 4-hydroxy-trans-2,3-nonenal scavenging activity at 1 mM after 1 hr by HPLC relative to control; assay type: functional
Method in brief: (§1)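 HNE (50 µM final) incubated with compound (1 mM final) in 1 mM phosphate buffer pH 7.4 at 37 °C for up to 24 h. Samples were injected directly onto reverse-phase C18 HPLC to measure remaining HNE. Scavenging % = 100 − (HNE left with scavenger / HNE left in control × 100); mean ± SEM.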

[2] = Lipophilicity, log D of the compound by shake-flask technique; assay type: physicochemical; details: octanol/water
Method in brief: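 Shake-flask at pH 7.4, in phosphate buffer with ionic strength 0.15 M KCl and mutually presaturated n-octanol (4 h). Compound about 0.1 mM in the aqueous phase, shaken about 20 min, then centrifuged. Aqueous concentration measured by UV at 230 nm; at least seven log D determinations per compound.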

[3] = Antioxidant activity assessed as 4-hydroxy-trans-2,3-nonenal scavenging activity at 1 mM after 6 hrs by HPLC relative to control; assay type: functional; method in brief: as §1
[4] = Antioxidant activity assessed as 4-hydroxy-trans-2,3-nonenal scavenging activity at 1 mM after 24 hrs by HPLC relative to control; assay type: functional; method in brief: as §1
[5] = Antioxidant activity against CuSO4-induced LDL oxidation assessed as delta-lag time at 100 uM by antioxidation assay; assay type: functional
Method in brief: (§2)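 Human plasma LDL (EDTA-treated donor plasma, density 1.019-1.063 g/mL fraction by ultracentrifugation, desalted) diluted in 10 mM phosphate buffer pH 7.4 to 50 µg protein/mL. Compound added at 100 µM final, oxidation started with CuSO4 2.5 µM final at 37 °C. Conjugated dienes followed at 234 nm over 6 h. Lag-time change versus control and propagation rate (ε234 = 29500 M-1 cm-1) derived; mean ± SEM.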

[6] = Antioxidant activity against CuSO4-induced LDL oxidation measured per mg og LDL product assessed as propagation rate of the oxidation at 100 uM by antioxidation assay; assay type: functional; method in brief: as §2
Serum = test: Stability of the compound in human serum after 3 hrs; assay type: ADME, cell-free
Method in brief: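 Compound added from a 10 mM aqueous stock to human serum preheated to 37 °C, giving 0.5 mM final, and incubated at 37 ± 0.5 °C. At intervals, aliquots were deproteinized with an equal volume of acetonitrile/0.1% TFA, centrifuged and filtered. Analysis by RP-HPLC on C18 with methanol/20 mM sodium acetate pH 4.5-5 mM SDS (80/20 to 60/40).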

[7] = Drug level in Wistar rat brain measured per gram of tissue at 20 mg/kg, iv after 1.5 hrs; assay type: ADME, organism-based; set-up: dose 20 mg/kg, route intravenous; details: read-out: Drug uptake
Method in brief: (§3)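 Male Wistar rats, 200-250 g, given 20 mg/kg i.v. in 0.9% saline; 3 rats per time point, killed at 1.5 or 3 h. Heparinized blood and brain homogenized in equal volume of cold water were deproteinized with acetonitrile/0.1% TFA, centrifuged and filtered. RP-HPLC on C18 with methanol/20 mM sodium acetate pH 4.5-5 mM SDS (70/30), detection 210 and 223 nm; spiked untreated-rat samples used as standards.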

[8] = Drug level in Wistar rat blood at 20 mg/kg, iv after 1.5 hrs; assay type: ADME, organism-based; set-up: dose 20 mg/kg, route intravenous; details: whole blood, read-out: Drug uptake; method in brief: as §3
[9] = Drug level in Wistar rat brain measured per gram of tissue at 20 mg/kg, iv after 3 hrs; assay type: ADME, organism-based; set-up: dose 20 mg/kg, route intravenous; details: read-out: Drug uptake; method in brief: as §3
Neuron [10] = test: Cytoprotective effect in mouse primary hippocampal neuron assessed as reduction in 4-hydroxy-trans-2,3-nonenal-induced damage at 100 uM after 24 hrs; assay type: functional, Hippocampus; set-up: scale not given: the % may be the effect or the level left
Method in brief: (§4)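 They were grown 6 days in B-27 neurobasal medium at 37 °C, 5% CO2. Compound (100 µM in medium) was given alone or as pretreatment before HNE 10 µM, for 24 h. Death was scored by trypan blue exclusion against pre-incubation counts; mean ± SEM, n = 4-7, paired t test.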

[11] = Toxicity in mouse primary hippocampal neuron assessed as adverse effect at 100 uM after 24 hrs; assay type: tissue-based, Hippocampus
Neuron [12] = test: Cytoprotective effect in mouse primary hippocampal neuron assessed as reduction in 4-hydroxy-trans-2,3-nonenal-induced neuronal disruption at 100 uM after 24 hrs; assay type: functional, tissue-based; details: Hippocampus; method in brief: as §4

SMILES	logD [2]	Stability (Serum)	concentration at 1.5 h [7]	concentration at 1.5 h [8]	concentration at 3 h [9]	Activity [1]	Activity [3]	Activity [4]	TIME [5]	Activity [6]	Activity (Neuron [10])	Activity [11]	Activity (Neuron [12])
NCCC(=O)N[C@@H](Cc1c[nH]cn1)C(=O)NCc1ccccc1.O=C(O)C(F)(F)F	-1.76	Stable				7.2%	29.3%	72.8%	1.42 h	5.2 nmol/min			
CCCNC(=O)[C@H](Cc1c[nH]cn1)NC(=O)CCN.O=C(O)C(F)(F)F	-2.72	Stable	600 ng/g	260 ng/mL	1100 ng/g	12.5%	42.7%	81%	1.13 h	7.7 nmol/min	40%	Non-toxic	Active
NCCC(=O)N[C@@H](Cc1c[nH]cn1)C(N)=O.O=C(O)C(F)(F)F		Stable				10.2%	31.6%	77.7%	1.07 h	7.7 nmol/min			
NCCC(=O)N[C@@H](Cc1c[nH]cn1)C(=O)O [CARNOSINE]						20.4%	59.6%	88.8%	1.12 h	5.8 nmol/min	6%		
CNC(=O)[C@H](Cc1c[nH]cn1)NC(=O)CCN.O=C(O)C(F)(F)F		Stable				8%	35.2%	75.4%	1.25 h	6.8 nmol/min			
NCCC(=O)N[C@@H](Cc1c[nH]cn1)C(=O)NCC1CCCCC1.O=C(O)C(F)(F)F	-0.94	Stable				12.8%	28.2%	62.5%	1.42 h	5.6 nmol/min			
CCCCCCNC(=O)[C@H](Cc1c[nH]cn1)NC(=O)CCN.O=C(O)C(F)(F)F	-0.88	Stable				12%	35.4%	75.9%	1.32 h	6.7 nmol/min			

Second part, led by results:

logD [2]	Stability (Serum)	concentration at 1.5 h [7]	concentration at 1.5 h [8]	concentration at 3 h [9]	SMILES	Activity [1]	Activity [3]	Activity [4]	TIME [5]	Activity [6]	Activity (Neuron [10])	Activity [11]	Activity (Neuron [12])
0.93	Stable				CCCCCCCCCCCCNC(=O)[C@H](Cc1c[nH]cn1)NC(=O)CCN.O=C(O)C(F)(F)F				-0.05 h	14.5 nmol/min			
-2.01	Stable				CCCCNC(=O)[C@H](Cc1c[nH]cn1)NC(=O)CCN.O=C(O)C(F)(F)F	12.5%	36.2%	75.2%	1.37 h	5.7 nmol/min			
	Stable				NCCC(=O)N[C@@H](Cc1cnc[nH]1)C(=O)O [CARNOSINE]							Non-toxic	
0.85	Stable				CCCCCCCCCCNC(=O)[C@H](Cc1c[nH]cn1)NC(=O)CCN.O=C(O)C(F)(F)F				0.15 h	21 nmol/min			
-0.23	Stable				CCCCCCCCNC(=O)[C@H](Cc1c[nH]cn1)NC(=O)CCN.O=C(O)C(F)(F)F	12.8%	49.7%	86.7%	0.717 h	11.8 nmol/min			
-2.17	Stable				CCOC[C@H](Cc1c[nH]cn1)NC(=O)CCN.O=C(O)C(F)(F)F	17.9%	60.7%	86.2%	-0.0667 h	12.2 nmol/min			
	Stable				CCNC(=O)[C@H](Cc1c[nH]cn1)NC(=O)CCN.O=C(O)C(F)(F)F	8.4%	32.9%	70.9%	1.13 h	7 nmol/min			
-0.13	Stable				CCCCOc1ccc(CNC(=O)[C@H](Cc2c[nH]cn2)NC(=O)CCN)cc1.O=C(O)C(F)(F)F	8.8%	32.6%	80.7%	0.817 h	10 nmol/min			
